# Most compounds without a hit are left out; they make up all but 2.6% or so of the library.
# MITF act: MITF TRPM1 promoter activation in melanoma cells | SK-MEL-5 TRPM1-promoter luciferase, 24 h; % of positive control, neutral wells = 0 | activation, % at 12.5 µM | 300,000 tested, 0.75% active | AID 588334;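 active = mean activation of at least 80% with every replicate also reaching 80%; inconclusive = mean reaches 80% but some replicate falls short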;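 note: 0% = neutral control wells and 100% = parthenolide positive control wells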
# Wnt bcat act: Wnt/beta-catenin pathway activation; Wnt/beta-catenin reporter cell assay, activator, plate reader; activation, % at 9.35 µM; 300,000 tested, 1.2% active; AID 743398; in the data active = activation above about 30%, passing the limit was not always enough; inconclusive = no clear call, values can overlap the other calls;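 note: 0% = neutral control wells and 100% = positive control wells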
# Vif inh: blocks HIV Vif function | HEK293T cells, Vif self-association by quenched fluorescence, imaging, 24 h | inhibition, % at 7.49 µM | 340,000 tested, 0.35% active; in the data active = inhibition above about 50%, passing the limit was not always enough; inconclusive = no clear call, values can overlap the other calls; inactive = below about 31%
# esBAF inh: inhibitors of esBAF chromatin remodeling in mouse ES cells. Bmi1-luciferase knock-in reporter, 24 h; 100% = twice the neutral-well signal. reporter increase, % at 12.5 µM. 350,000 tested, 2% active; in the data active = activation above about 40%; inconclusive = no clear call, values can overlap the other calls;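 note: 0% = median of the plate's neutral control wells and 100% = double that signal; a rise in the Bmi1 reporter signal indicates esBAF inhibition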
# XiGFP reactiv: reactivates the inactive X chromosome in mouse fibroblasts | 360,000 tested, 0.055% active | activation, % at 7.58 µM | AID 743238 | XiGFP mouse fibroblasts, % GFP-positive cells imaging, 3 d; cells co-treated with 5-aza-dC sensitizer; scaled so ellipticine positive control = 100%;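 active = mean normalized replicate activation at least 10% and every replicate at or above 10%; inconclusive = only one of the two criteria met; inactive = mean below 10% and not all replicates reach 10%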;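 note: 0% = median of on-plate neutral control wells and 100% = ellipticine 6 µM median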
#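 System: XiGFP fibroblasts, SV40-immortalized. Medium: DMEM plus 5-aza-dC sensitizer. Doses: single point. Timing: 3 d treatment, 15 min room-temperature fixation. Control set: ellipticine 6 µM.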
# * marks the source's active call; other numbers are inactive results; i = inactive; u = inconclusive; x = not tested or not shown.
SMILES,MITF act,Wnt bcat act,Vif inh,esBAF inh,XiGFP reactiv
CN1/C(=C\C=C2/SC(=S)NC2=O)C(C)(C)c2ccccc21,-14.5,-1.5,i,-20.9,1.1
CCC(=O)Nc1ccc2c(c1)OC[C@H](C)N(C(=O)Cc1cccnc1)C[C@H](C)[C@@H](OC)CN(C)C2=O,x,x,x,x,0.2
COc1cc(C)ccc1OCCOc1ccccc1Cl,90.3*,x,-5.2,76.7*,x
CC(C)NC(=O)NCC[C@@H]1CC[C@H](NS(=O)(=O)c2ccccc2)[C@H](CO)O1,x,x,x,x,-0.5
CNC(=O)c1ccsc1NC(=O)c1sc2ccccc2c1Cl,76.8,u,-1.2,42.8*,0.0
Cc1ccccc1S(=O)(=O)N1[C@@H]2c3cccc(=O)n3C[C@H]1[C@H](CO)[C@H]2C(=O)N1CCOCC1,x,x,x,-0.9,0.1
CC(C)(C)N=Cc1cc(-c2ccccc2)sc1O,x,62.9*,3.0,73.5*,x
COc1ccc2oc(C(=O)Nc3nnc(C)s3)c(C)c2c1,37.5,34.4*,-0.8,-22.2,0.1
Cc1ccc2cc3cc(C(=O)N4CC(C)CC(C)C4)oc3nc2c1 (configuration not stated),66.8,21.1,-16.5,-15.3,x
CC1=C(C(=O)Nc2ccc(CC(=O)NCc3ccc(OC(C)C)cc3)cc2)SCCO1,5.8,-6.5,-0.2,45.9*,0.8
COc1ccc2c3c(n(C)c2c1)[C@@H](CO)N(Cc1nccs1)CC31CCN(C(=O)CC2CC2)CC1,x,x,x,x,0.2
COc1cccc(NC(=O)c2ccc3nsnc3c2)c1,61.8,24.2,5.8,56.3*,0.3
C[C@@H]1CN([C@H](C)CO)C(=O)c2cc(NC(=O)c3ccncc3)ccc2O[C@@H](C)CCCCO[C@H]1CN(C)Cc1ccc(Cl)c(Cl)c1,x,x,x,x,0.2
CCC(Oc1ccccc1)C(=O)N(CC)CC(=O)NCc1ccc(F)cc1 (configuration not stated),-0.3,0.9,-16.6,x,0.2
C=CCn1c(SCC(=O)NC(N)=O)nnc1-c1cc2c(s1)CCC(CC)C2 (configuration not stated),-6.7,-2.8,3.8,x,0.4
CC(=O)c1cc(CC=C(C)C)c(O)cc1O,x,-1.2,0.4,-11.4,x
CC(=O)c1sc(NC(=O)c2oc3ccc(F)cc3c2C)nc1C,66.3,39.4*,-9.9,49.8*,-0.1
Cc1cc(N2CCOCC2)nc2ccc(NC(=O)CCC(=O)N3CCN(c4ccccc4)CC3)cc12,79.8,3.7,3.5,53.2*,-0.1
CC(=O)c1c(C)[nH]c(C(=O)Nc2cccc(C)n2)c1C,60.4,39.0*,-1.5,-6.4,0.4
Cc1ccc2c(CN(C)Cc3ccccc3)cc(=O)oc2c1C,65.7,17.8,-8.8,58.7*,0.0
Cc1cc(N2CCN(C(=O)c3ccco3)CC2)n2ncnc2n1,8.3,-4.7,3.3,x,x
Cc1[nH]c2ccc(C(=O)OCCN(C)C)cc2c1C,27.8,-1.3,4.0,9.4,x
Cc1cc(C)c2nc3sc(C(=O)N4CCOCC4)c(N)c3cc2c1,-46.2,-19.8,67.4*,-69.6,-0.1
CO[C@H]1CN(C)C(=O)c2ccc(NC(=O)c3ccc(F)cc3)cc2OC[C@H](C)N(C(C)=O)C[C@@H]1C,x,x,x,3.4,0.7
CC=Cc1ccc2n(c1=O)C[C@@H]1[C@@H](CO)[C@H](C(=O)N3CCCCC3)[C@H]2N1C(=O)C1CC1 (mixture of isomers),x,x,x,-2.5,0.8
SMILES,MITF act,Wnt bcat act,Vif inh,esBAF inh,XiGFP reactiv
Cc1cc(NC(=O)c2cc(C3CC3)on2)no1,x,0.9,4.7,48.6*,-0.1
CN(C)c1ccc(/C=C2\SC(=O)N(CC(O)Cn3c4ccccc4c4ccccc43)C2=O)cc1 (configuration not stated),9.8,x,-3.3,x,0.1
COc1cccc(Nc2nc(-c3sc(C)nc3C)cs2)c1,x,0.1,-3.9,70.9*,0.0
COCC(=O)N1C[C@@H]2[C@H](c3ccccc31)[C@@H](CO)N2Cc1ccccc1F,x,x,x,-7.6,0.0
CCOC(=O)N1CCC(NC(=O)c2oc3c(F)cccc3c2C)CC1,44.0,12.6,-6.6,50.2*,0.4
O=C(O)CSc1ncccn1,6.0,5.4,-0.9,-5.3,53.5*
CCc1ccc(NC(=O)c2n[nH]c(=O)c3ccccc23)cc1,107.1*,28.7,-4.7,59.7*,0.6
Clc1ccccc1CSc1cc2c(nn1)-c1ccccc1CC2,58.4,x,-16.2,88.1*,x
C[C@@H]1CN([C@@H](C)CO)C(=O)Cc2cc(NC(=O)C3CC3)ccc2O[C@@H]1CN(C)S(=O)(=O)c1cccs1,x,x,x,8.5,0.1
COc1cc(/C=N/OCC(=O)NC2CCCCC2)ccc1OCc1ccccc1,12.1,17.7,-0.6,x,0.0
COc1ccc(NC(=O)N(C)C[C@@H]2OCCCC[C@@H](C)Oc3ccc(N(C)C)cc3C(=O)N([C@H](C)CO)C[C@H]2C)cc1,x,x,x,0.2,-0.4
CC(C)Sc1nc2ccccc2n1CC(N)=O,x,44.3*,3.5,-2.0,x
CCCNC(=O)N1CCC2(CC1)CN(C(=O)NC(C)C)[C@H](CO)c1c2c2ccc(OC)cc2n1C,x,x,x,x,0.3
CCC1(C)Cc2nc3sc(C(=O)O)c(N)c3cc2CO1 (configuration not stated),23.6,x,3.7,18.3,x
CCCNC(=O)N1CC2(C1)[C@@H](c1ccccc1)[C@H](CO)N2C(=O)C1CCC1,x,x,x,x,0.1
C[C@@H]1CN([C@H](C)CO)C(=O)c2cc(-c3ccc(F)cc3)cnc2O[C@H]1CN(C)C(=O)c1ccncc1,x,x,x,x,-0.1
c1ccc2ncccc2c1,7.2,x,-6.3,6.2,x
COc1ccc(C(=O)NNC(=S)NC(=O)c2ccc(F)cc2)cc1Br,x,17.9,-2.8,x,0.2
COCC(=O)N1CC(=O)N2[C@H](CO)[C@H](c3ccc(C#CC4CCCC4)cc3)[C@H]2C1,x,x,x,x,0.0
COc1ccc(CCNC2CC(=O)N(CCc3ccccc3)C2=O)cc1OC (configuration not stated),4.2,42.5*,4.7,6.5,x
NC(=O)COC(=O)CCCc1c[nH]c2ccccc12,-9.4,x,12.7,-4.9,x
C[C@@H]1CN([C@H](C)CO)C(=O)c2c(c3ccccc3n2C)-c2ccccc2CO[C@H]1CN(C)C(=O)Nc1ccnc(N2CCOCC2)c1,x,x,x,x,-0.1
O=C(Nc1cccc2ccccc12)c1ccccc1,54.6,17.1,-2.3,51.4*,0.0
CCOc1ccc(C(=O)NC(Cc2ccccc2)C(=O)OC)cc1 (configuration not stated),50.0,x,29.8,74.3*,x
Clc1ccc(-c2csc(N/N=C/c3cccnc3)n2)c(Cl)c1,5.2,0.2,-15.1,x,0.1
COc1ccc(-c2csc(Nc3ncccn3)n2)cc1C,72.9,38.3*,-0.9,u,0.2
COc1ccc2c3c([nH]c2c1)[C@@H](CO)N(C(=O)c1cccnc1)CC31CCN(C(=O)c2cccnc2)CC1,x,x,x,x,0.0

# Screens as filed in PubChem.
